Source: ChEMBL document CHEMBL1949667, “Development of small-molecule probes that selectively kill cells induced to express mutant RAS” (Bioorg Med Chem Lett, 2012)
≈ marks a conversion by molar mass, not a printed value. Calls of active or inactive are those of the source. The calls are words filed in the database; no cut-off is given here.

How the values were obtained:
[1] = system: BJeH-LT; test: Cytotoxicity against human BJeH-LT cells up to 20 ug/ml after 48 hrs by alamar blue assay; format: functional, cell-based
Procedure, shortened: (§1)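 Cells grown in DMEM/M199 with heat-inactivated FBS at 37°C, 5% CO2, ≤20 passages. Compounds in DMSO diluted into medium, then 2-fold serial dilutions in medium; 1000 cells/well treated for 48 h. Viability read by adding Alamar Blue (50% in growth medium), incubating 16 h, then fluorescence at 544 excitation/590 emission; concentration-response curves generated.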

[2] = system: BJeLR; test: Cytotoxicity against human BJeLR cells up to 20 ug/ml after 48 hrs by alamar blue assay; format: functional, cell-based; procedure, shortened: as §1
[3] = Cytotoxicity against human BJeLR cells expressing HRAS G12V mutant after 48 hrs by alamar blue assay; format: functional, cell-based
Procedure, shortened: (§2)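 BJ fibroblast lines: BJeLR (hTERT, SV40 large and small T, HRASV12) and DRD (hTERT, SV40 small T, dominant-negative p53, cyclin D1, mutant CDK4, HRASV12), grown in DMEM/M199/heat-inactivated FBS for ≤20 passages. Compounds were taken from DMSO into medium as 2-fold serial dilutions. 1000 cells/well were exposed for 48 h at 37°C, 5% CO2. Alamar Blue was added for 16 h, then fluorescence read at excitation 544, emission 590.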

[4] = Selectivity ratio of IC50 for human BJeH-LT cells to IC50 for human BJeLR cells; format: ADME, cell-based; details: BJeH-LT cells versus BJeLR cells, read-out: Ratio IC50
[5] = Cytotoxicity against human BJeH-LT cells after 48 hrs by alamar blue assay; format: cell-based; procedure, shortened: as §1
[6] = Drug degradation in PBS/DMSO assessed as GSH-adduct formation after 1 hr in the presence of GSH and triethylamine; format: physicochemical; details: buffer
[7] = system: BJ; test: Cytotoxicity against human BJ cells expressing HRAS G12V mutant with alternative oncogenic constructs after 48 hrs by alamar blue assay; format: functional, cell-based; procedure, shortened: as §2
[8] = Drug degradation in PBS assessed as racemisation after 48 hrs by HPLC/MS analysis; format: physicochemical; details: buffer
[9] = Aqueous solubility of the compound; format: physicochemical
[10] = Cytotoxicity against human BJeH cells after 48 hrs by alamar blue assay; format: cell-based
[11] = system: MEF; test: Cytotoxicity against MEF expressing K-rasG12D after 48 hrs by CellTiter-Glo assay; format: functional, cell-based; details: Mus musculus
[12] = (§3) Selectivity ratio of IC50 for human BJeH cells to IC50 for human BJeLR cells; format: ADME, cell-based; details: BJeH cells versus BJeLR cells, read-out: Ratio IC50
[13] = as §3; format: ADME, cell-based; details: BJeH cells versus BJeLR cells, read-out: Ratio IC50; remark: listed apart in the source

SMILES | inhibition [1] | inhibition [2] | IC50 [3] [nM] | selectivity ratio [4] | IC50 [5] [nM] | also measured
Cc1onc(C(=O)NCc2ccc(F)cc2)c1[N+](=O)[O-] | inactive | inactive | – | – | – | –
COC(=O)c1ccc(C2c3[nH]c4ccccc4c3C[C@@H](C(=O)OC)N2C(=O)CCl)cc1 (stereo partly specified) | – | – | 100 | 8 | – | –
CCC(=O)N1CCN(C(=O)c2noc(C)c2[N+](=O)[O-])CC1 | inactive | inactive | – | – | – | –
Cc1onc(C(=O)N2CCN(C(c3ccccc3)c3ccccc3)CC2)c1[N+](=O)[O-] | – | – | 1030 | 4.8 | 4970 | –
Cc1onc(C(=O)N2CCN(C(c3ccccc3)c3ccc(Cl)cc3)CC2)c1[N+](=O)[O-] (racemic) | – | – | 129 | 4 | 510 | –
O=C(c1ccc([N+](=O)[O-])o1)N1CCN(C(c2ccccc2)c2ccccc2)CC1 | – | inactive | – | – | 18900 | –
COc1ccc(N(C(=O)CCl)C(C(=O)NCCc2ccccc2)c2ccc(Cl)s2)cc1Cl (racemic) | – | – | 61 | 2.2 | 133 | –
O=C(c1cc([N+](=O)[O-])ccn1)N1CCN(C(c2ccccc2)c2ccccc2)CC1 | – | – | 37300 | 1.33 | 49700 | –
COc1ccc(N(C(=O)CCl)C(C(=O)NCCc2ccccc2)c2cccs2)cc1Cl (racemic) | – | – | 25 | – | 578 | Drug degradation [6]: Active; IC50 [7]: 34 nM; Drug degradation [8]: Not Active; solubility ([9]; aqueous, read-out: solubility): 16 µM (≈ 7.64 µg/mL); IC50 [10]: 2400 nM
C[C@H](CN1CCCC1)C(=O)c1ccc(C(F)(F)F)cc1 [LANPERISONE] | – | – | – | – | – | IC50 [11]: 4000 nM
COc1ccc(N(C(=O)CCl)C(C(=O)NCCc2ccccc2)c2nc(C)cs2)cc1Cl (racemic) | – | – | 8260 | 2.4 | 19800 | –
COc1ccc(N(CC(=O)NCCc2ccccc2)C(=O)CCl)cc1Cl | – | – | 231 | 2.3 | 531 | –
Cc1onc(C(=O)N2CCN(C(c3ccc(F)cc3)c3ccc(F)cc3)CC2)c1[N+](=O)[O-] | – | – | 183 | 4.1 | 757 | –
COc1ccc(N(C(=O)CCl)C(C)(C)C(=O)NCCc2ccccc2)cc1Cl | – | – | 58 | 2.2 | 127 | –
COc1ccc(N(C(=O)CCl)C(C(=O)NCc2ccccc2)c2cccs2)cc1Cl (racemic) | – | – | 75 | 2.4 | 179 | –
COc1ccc(N(C(=O)CCl)C(C(=O)NCn2nnc3ccccc32)c2cccs2)cc1Cl (racemic) | – | – | 102 | – | 242 | –
Cn1cc([N+](=O)[O-])c(C(=O)N2CCN(C(c3ccccc3)c3ccccc3)CC2)n1 | inactive | inactive | – | – | – | –
Cn1ncc([N+](=O)[O-])c1C(=O)N1CCN(C(c2ccccc2)c2ccccc2)CC1 | inactive | inactive | – | – | – | –

SMILES | inhibition [1] | inhibition [2] | IC50 [3] [nM] | selectivity ratio [4] | IC50 [5] [nM] | also measured
Cc1onc(C(=O)N2CCN(C(c3ccncc3)c3ccncc3)CC2)c1[N+](=O)[O-] | inactive | inactive | – | – | – | solubility ([9]; buffer): > 500 µM
COc1ccc(N(C(=O)CCl)C(C(=O)NCS(=O)(=O)c2ccc(C)cc2)c2cccs2)cc1Cl (racemic) | – | – | 89 | – | 208 | solubility ([9]; aqueous, read-out: solubility): < 1 µM
COc1ccc(N(C(=O)CCl)C(C(=O)NCCc2ccccc2)C(C)C)cc1Cl (racemic) | – | – | 895 | 1.5 | 1300 | –
COc1ccccc1N1CCN(C(=O)c2noc(C)c2[N+](=O)[O-])CC1 | inactive | inactive | – | – | – | –
Cc1onc(C(=O)N2CCN(C(c3ccc(Cl)cc3)c3ccc(Cl)cc3)CC2)c1[N+](=O)[O-] | – | – | 71 | 3.9 | 272 | IC50 [7]: 107 nM; selectivity ratio [12]: 4; IC50 [10]: 628 nM; selectivity ratio [13]: 4
Cc1onc(C(=O)N2CCCN(C(c3ccccc3)c3ccccc3)CC2)c1[N+](=O)[O-] | – | – | 773 | 3.6 | 2790 | –
COc1ccc(N(C(=O)CCl)C(C(=O)NCCc2ccccc2)c2cccs2)cc1 (racemic) | – | – | 220 | 7.8 | 1700 | –
COc1cccc(N(C(=O)CCl)C(C(=O)NCCc2ccccc2)c2cccs2)c1 (racemic) | – | – | 170 | 14 | 2400 | –
COc1ccc(N(C(=O)CCl)C(C(=O)NCCc2ccccc2)C2CCCCC2)cc1Cl (racemic) | – | – | 505 | 2.3 | 1180 | –
Cc1onc(C(=O)N2CCN(C(c3ccccn3)c3ccccn3)CC2)c1[N+](=O)[O-] | inactive | inactive | – | – | – | solubility ([9]; buffer): > 500 µM
Cc1ccc(C(=O)N2CCN(C(c3ccccc3)c3ccccc3)CC2)c([N+](=O)[O-])c1 | inactive | inactive | – | – | – | –
O=C(NCCc1ccccc1)C(c1cccs1)N(C(=O)CCl)c1cccc(Cl)c1 (racemic) | – | – | 156 | 2.1 | 331 | –
COc1ccc(N(C(=O)CCl)C(C(=O)NC2CCCCC2)c2cccs2)cc1Cl (racemic) | – | – | 113 | 2.4 | 270 | –
Cc1onc(C(=O)NCCNC(c2ccccc2)c2ccccc2)c1[N+](=O)[O-] | inactive | – | 21600 | – | – | –
Cc1onc(C(=O)N2CCOCC2)c1[N+](=O)[O-] | inactive | inactive | – | – | – | –
Cc1onc(C(=O)N2CCN(Cc3ccccc3)CC2)c1[N+](=O)[O-] | inactive | inactive | – | – | – | –
O=C(c1n[nH]cc1[N+](=O)[O-])N1CCN(C(c2ccccc2)c2ccccc2)CC1 | inactive | inactive | – | – | – | –
COc1ccc(C(c2ccc(OC)cc2)N2CCN(C(=O)c3noc(C)c3[N+](=O)[O-])CC2)cc1 | – | – | 1570 | 3.4 | 5320 | –
